Screening data: PubChem BioAssay, Johns Hopkins Ion Channel Center
KCNQ1 inh – inhibitors of human KCNQ1 potassium channel; CHO-K1 KCNQ1, FluxOR thallium flux fluorescence; hits give high values; P51787; AID 2642; B-score at 10 µM; 1.3% of 310,000 active;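 active = compounds whose thallium flux B-score, printed positive for inhibition, exceeds three library SD while starting fluorescence stays within three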;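 note: channel opened by potassium depolarization with thallium stimulus after 20 min compound exposure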
KCNK9 block – human KCNK9 channel inhibition | Q9NPC2 | HEK293 KCNK9, FluxOR thallium flux fluorescence; hits give low values | B-score at 10 µM | 1.2% of 310,000 active | AID 488922;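 active = ratio B-score over 3 SD below the library mean, with starting fluorescence within 5 SD of its mean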;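 note: negative B-score means less thallium flux so channel inhibition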
Target sequence (Q9NPC2 whole entry, looked up): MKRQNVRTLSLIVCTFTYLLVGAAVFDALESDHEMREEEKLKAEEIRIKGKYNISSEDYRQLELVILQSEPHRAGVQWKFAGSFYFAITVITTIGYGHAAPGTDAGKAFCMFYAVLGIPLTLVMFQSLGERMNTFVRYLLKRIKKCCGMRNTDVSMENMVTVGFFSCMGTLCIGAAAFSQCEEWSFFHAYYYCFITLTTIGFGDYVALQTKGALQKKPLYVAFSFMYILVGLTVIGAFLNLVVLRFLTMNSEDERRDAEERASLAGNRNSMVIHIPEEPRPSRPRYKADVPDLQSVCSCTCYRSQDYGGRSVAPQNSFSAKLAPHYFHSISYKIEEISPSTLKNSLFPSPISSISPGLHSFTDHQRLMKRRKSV
Kir21 block – Kir2.1 (mouse) channel inhibition. P35561. HEK293-Kir2.1, FluxOR thallium flux fluorescence; hits give low values. B-score at 10 µM. 0.85% of 310,000 active. AID 1672;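 active = fluorescence ratio B-score at or below minus 3 SD of library scores, with starting-brightness B-score within 2 SD, cut at about -4.2 in these data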;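 note: channel flux triggered by added potassium and thallium sulfate stimulus; B-score of peak minus minimum fluorescence over baseline after thallium stimulus; more negative B-score means stronger Kir2.1 block with less thallium influx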
hERG protect – hERG (human) protection from proarrhythmic block. CHO-hERG, FluxOR thallium flux, dofetilide IC70 present. activation (rescue from dofetilide block), less the hit threshold, % at 10 µM. 0.51% of 310,000 active;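 active = activation above the mean of controls blocked by dofetilide plus 5 SD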;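 note: thallium influx through hERG after potassium depolarization seen as dye fluorescence rise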
KCNQ1 act – human KCNQ1 channel potentiation or activation; CHO-K1 KCNQ1, thallium flux FluxOR fluorescence; hits give high values; B-score at 10 µM; 0.35% of 310,000 active; AID 2648;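 active = fluorescence ratio B-score, a plate-corrected score, at least three library SD, with initial intensity B-score within 5 SD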
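Test system: CHO-K1 cells stably expressing KCNQ1 / Medium: assay buffer / Also added: depolarizing K+/Tl+ stimulus, K2SO4 and Tl2SO4 each 12.5 mM in 5x stock / Incubation: 90 min dye loading and 20 min compound exposure, both at room temperature / Signal: thallium influx via FluxOR fluorescence, kinetic imaging / Evaluation: B score of baseline-normalized fluorescence ratio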
KCNK3 inh – human KCNK3 channel inhibition, primary screen | AID 602410 | CHO-KCNK3 thallium flux, FluxOR fluorescence; hits give low values | 0.84% of 340,000 active | B-score at 10 µM;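 active = B-score under library mean minus 4 SD, starting fluorescence ratio at most library mean plus 5 SD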;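 note: more negative B-score means stronger inhibition of thallium flux through KCNK3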
An asterisk follows results filed as active. A selection: hits, their analogues and other compounds. The true share with any hit is near 3.7%.

Screening Cc1ccc(/C=C(\C#N)C(=O)N2CCCC2)c(C)c1 returned KCNQ1 inh inactive, KCNK9 block inactive, Kir21 block 0.55, hERG protect -9, KCNQ1 act inactive and KCNK3 inh inactive.
`Fc1c(F)c(-n2nnc3ccccc32)c(F)c(F)c1Cl` gave KCNQ1 inh inactive, KCNK9 block inactive, Kir21 block -0.02, hERG protect -6, KCNQ1 act inactive and KCNK3 inh inactive.
For Cc1cccc2cc(CN(C(=S)NCC(C)C)C3CCCC3)c(=O)[nH]c12 the results were KCNQ1 inh inactive, KCNK9 block inactive, Kir21 block -0.4, hERG protect -5, KCNQ1 act inactive and KCNK3 inh inactive.
Screening Cc1cc(C)nc(NC(=NCCc2c[nH]c3ccccc23)NC(=O)Nc2ccc(Cl)c(Cl)c2)n1 returned KCNQ1 inh inactive, KCNK9 block inactive, Kir21 block 2.5, hERG protect -9, KCNQ1 act inactive and KCNK3 inh inactive.
Screening CCN1CCN(Cc2ccc(NC(=O)c3ccc(C)c(NC(=O)C(=O)c4c[nH]c5ccccc45)c3)cc2C(F)(F)F)CC1 returned KCNQ1 inh 12*, KCNK9 block inactive, Kir21 block 0.05, hERG protect -40, KCNQ1 act inactive and KCNK3 inh inactive.
Screening O=C(CCNC(=O)c1ccc([N+](=O)[O-])cc1)Nc1ccc(F)c(F)c1F returned KCNQ1 inh inactive, KCNK9 block inactive, Kir21 block 2.1, hERG protect -3, KCNQ1 act inactive and KCNK3 inh inactive.
COc1ccccc1CN(Cc1nc2ccccc2c(=O)[nH]1)S(=O)(=O)c1ccc(C)cc1 was read as KCNQ1 inh inactive, KCNK9 block inactive, Kir21 block -1.2, hERG protect -4, KCNQ1 act inactive and KCNK3 inh inactive.
`CC1(C)Cc2c(sc3[nH]c(=S)n(Cc4ccccc4)c(=O)c23)CO1` gave KCNQ1 inh inactive, KCNK9 block inactive, Kir21 block 0.03, hERG protect 4.7*, KCNQ1 act 34* and KCNK3 inh inactive.
Screening O=C(NCc1ccco1)c1ccc(S(=O)(=O)N2CCCc3ccccc32)cc1 returned KCNQ1 inh inactive, KCNK9 block -6.9*, Kir21 block -0.99, hERG protect -9, KCNQ1 act inactive and KCNK3 inh inactive.
`CNC[C@H](O)c1cccc(O)c1` gave KCNQ1 inh inactive, KCNK9 block inactive, Kir21 block -0.21, hERG protect -4, KCNQ1 act inactive and KCNK3 inh inactive.
CC1Cc2ccccc2N1C(=S)NC(=O)c1ccco1 (centres undefined) was read as KCNQ1 inh inactive, KCNK9 block inactive, Kir21 block -0.25, hERG protect 6.7*, KCNQ1 act inactive and KCNK3 inh inactive.
Screening CCCCCCCN1C(Nc2ccccc2)=NC[C@@H]1Cc1ccccc1 returned KCNQ1 inh 7*, KCNK9 block inactive, Kir21 block -5.6*, hERG protect -22, KCNQ1 act inactive and KCNK3 inh inactive.
CC(C)Cn1c(N)c(C(=O)COC(=O)c2ccc(Cl)cc2)c(=O)n(C)c1=O was read as KCNQ1 inh inactive, KCNK9 block inactive, Kir21 block 1.6, hERG protect -14, KCNQ1 act inactive and KCNK3 inh inactive.
For CC(NC(=O)COC(=O)C1CCN(c2ccc(C(F)(F)F)cn2)CC1)c1ccc(Br)cc1 (centres undefined) the results were KCNQ1 inh inactive, KCNK9 block inactive, Kir21 block 0.44, hERG protect -10, KCNQ1 act inactive and KCNK3 inh inactive.
For COC(=O)C(CSCc1ccccc1)NC(=O)CSc1nc(N)cc(=O)[nH]1 (centres undefined) the results were KCNQ1 inh inactive, KCNK9 block inactive, Kir21 block 0.43, hERG protect -6, KCNQ1 act inactive and KCNK3 inh inactive.
For CC(C)Cc1ccc(C(C)C(N)=NCCc2ccccc2)cc1 (centres undefined) the results were KCNQ1 inh 9*, KCNK9 block inactive, Kir21 block -7.5*, hERG protect -22, KCNQ1 act inactive and KCNK3 inh inactive.
For CCc1ccc(NC(=O)CCn2ccnc2C)cc1 the results were KCNQ1 inh inactive, KCNK9 block inactive, Kir21 block 0.24, hERG protect -6, KCNQ1 act inactive and KCNK3 inh inactive.
